According to ChEMBL document CHEMBL4387719, “Investigation of biaryl heterocycles as inhibitors of Wee1 kinase” (Bioorg Med Chem Lett, 2019):
Calls of active or inactive are those of the source. No cut-off for these calls is given here.

How the values were obtained:
[1] = test system: NCI-H1299; test: Antiproliferative activity against human NCI-H1299 cells after 72 hrs by cell titer glo assay; assay type: functional, cell-based; conditions: NCI-H1299, 72 h
[2] = target: T1, Wee1-like protein kinase (Homo sapiens, UniProt P30291); test: Inhibition of WEE1 in human NCI-H1299 cells assessed as reduction in Cdc2 phosphorylation at Tyr15 residue measured after 6 hrs by ELISA; assay type: cell-based
[3] = Clearance in mouse microsomes; assay type: ADME, Microsome
[4] = target: T1, Wee1-like protein kinase; test: Binding affinity to wild type N-terminal GST-tagged human WEE1 catalytic domain (215 to 646 residues) expressed in baculovirus expression system measured after 1 hr by TR-FRET assay
[5] = Clearance in iv dosed mouse; assay type: ADME, organism-based; conditions: in vivo
[6] = AUC in po dosed mouse; assay type: ADME, organism-based; conditions: in vivo
[7] = Oral bioavailability in mouse; assay type: ADME, organism-based; conditions: in vivo
[8] = test system: MX1; test: (§1) Potentiation of irinotecan-induced antitumor activity against BRCA1/p53 deficient human MX1 cells xenografted in SCID mouse assessed as tumor growth inhibition at 25 mg/kg/day, po administered every other 2 days for 4 times 24 days post-tumor innoculation and measured twice weekly for 43 days in presence relative to irinotecan; assay type: functional; conditions: read-out: TGI
Summary of the method: (§2)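 MX-1 brei (homogenized tumour cell suspension) was injected subcutaneously into the flank of SCID mice. Treatment started at tumour volume ~350 mm³, with dosing beginning on day 24. Arms were vehicle, irinotecan 10 mg/kg/day Q4Dx4, or irinotecan 10 mg/kg/day Q4Dx4 plus test agent 25 mg/kg/day QD, 2 days on/2 days off, for 4 cycles. Tumour volumes were measured twice weekly.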

[9] = test system: MX1; test: as §1, with “delay” for “inhibition”, “times starting” for “times”, “weekly” for “weekly for 43 days in presence”; assay type: functional; summary of the method: as §2
[10] = test system: MX1; test: as §1, with “times starting from” for “times”, “weekly” for “weekly for 43 days in presence”, “to control” for “to irinotecan”; assay type: functional; conditions: read-out: TGI; summary of the method: as §2
[11] = Half life in iv dosed mouse; assay type: ADME, organism-based; conditions: in vivo
[12] = test system: MX1; test: Antitumor activity against BRCA1/p53 deficient human MX1 cells xenografted in SCID mouse assessed as tumor growth inhibition at 25 mg/kg/day, po administered every other 2 days for 4 times starting 24 days post-tumor innoculation and measured twice weekly; assay type: functional, organism-based

T1 sequence (P30291 whole entry): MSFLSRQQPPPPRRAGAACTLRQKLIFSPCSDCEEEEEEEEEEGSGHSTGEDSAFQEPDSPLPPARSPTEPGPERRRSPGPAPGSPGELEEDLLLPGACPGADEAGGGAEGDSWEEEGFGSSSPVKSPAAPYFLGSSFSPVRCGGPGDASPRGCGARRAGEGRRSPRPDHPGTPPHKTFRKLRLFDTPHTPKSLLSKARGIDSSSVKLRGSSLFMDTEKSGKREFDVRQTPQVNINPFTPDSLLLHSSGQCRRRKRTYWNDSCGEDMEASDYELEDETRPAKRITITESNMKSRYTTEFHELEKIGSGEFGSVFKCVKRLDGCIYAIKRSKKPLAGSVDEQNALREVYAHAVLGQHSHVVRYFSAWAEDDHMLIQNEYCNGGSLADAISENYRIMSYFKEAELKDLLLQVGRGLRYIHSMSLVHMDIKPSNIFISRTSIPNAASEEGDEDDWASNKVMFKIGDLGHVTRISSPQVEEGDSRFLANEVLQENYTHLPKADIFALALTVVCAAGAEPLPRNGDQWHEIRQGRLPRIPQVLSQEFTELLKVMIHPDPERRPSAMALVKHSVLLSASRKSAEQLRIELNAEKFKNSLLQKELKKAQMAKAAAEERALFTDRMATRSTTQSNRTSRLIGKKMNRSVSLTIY

Row | Structure (SMILES) | EC50 [1] | EC50 [2] | CLint scaled [3] | Ki [4] | also measured
1 | CN1CCN(c2ccc(Nc3ncc4c(=O)c(-c5c(Cl)cccc5Cl)cn(C)c4n3)cc2)CC1 | 0.52 µM | 0.079 µM | 270 mL/min/kg |  | 
2 | CN1CCN(c2ccc(Nc3ncc4c(=O)c(-c5c(Cl)cccc5Cl)cn(C5COC5)c4n3)cc2)CC1 | 1.72 µM | 0.324 µM | 582 mL/min/kg |  | 
3 | CN1Cc2cc(Nc3ncc4c(=O)c(-c5c(Cl)cccc5Cl)c[nH]c4n3)ccc2C2(CC2)C1 | 0.33 µM | 0.029 µM | 532 mL/min/kg | 0.0006 µM | 
4 | CN1CCN(c2ccc(Nc3ncc4c(=O)c(-c5c(Cl)cccc5Cl)cn(C5CC5)c4n3)cc2)CC1 | 0.46 µM | 0.022 µM | 582 mL/min/kg | 0.001 µM | 
5 | C=Cc1cn(-c2c(Cl)cccc2Cl)c(=O)c2cnc(Nc3ccc4c(c3)CN(C)CC43CC3)nc12 | 0.08 µM | 0.021 µM | 463 mL/min/kg | 0.0003 µM | 
6 | CN1Cc2cc(Nc3ncc4c(=O)n(-c5c(Cl)cccc5Cl)cc(C(F)F)c4n3)ccc2C2(CC2)C1 | 0.14 µM | 0.018 µM | 753 mL/min/kg | 0.0006 µM | 
7 | CN1CCN(c2ccc(Nc3ncc4c(=O)c(-c5c(Cl)cccc5Cl)cn(CC(C)(C)O)c4n3)cc2)CC1 | > 10 µM | 4.02 µM | 482 mL/min/kg | 0.0002 µM | 
8 | CN(C)CCn1cc(-c2c(Cl)cccc2Cl)c(=O)c2cnc(Nc3ccc(N4CCN(C)CC4)cc3)nc21 | 7.65 µM | 2.85 µM | 1970 mL/min/kg | 0.0244 µM | 
9 | CN1Cc2cc(Nc3ncc4c(=O)c(-c5c(Cl)cccc5Cl)cn(C5CC5)c4n3)ccc2C2(CC2)C1 | 0.39 µM | 0.031 µM | 458 mL/min/kg |  | 
10 | CN1Cc2cc(Nc3ncc4c(=O)c(-c5c(Cl)cccc5Cl)cn(C)c4n3)ccc2C2(CC2)C1 | 0.1 µM | 0.011 µM | 413 mL/min/kg | 0.0003 µM | clearance [5]: 25 mL/min/kg; AUC [6]: 6.2 µM·h; bioavailability [7]: 44%; inhibition in vivo at 25 mg/kg/day [8]: 57%; Activity [9]: 48%; inhibition in vivo at 25 mg/kg/day [10]: 88%; half-life [11]: 2.7 h; TGI [12]: Active
11 | CN1Cc2cc(Nc3ncc4c(=O)n(-c5c(Cl)cccc5Cl)cc(CO)c4n3)ccc2C2(CC2)C1 | 0.06 µM | 0.025 µM | 320 mL/min/kg |  | 
12 | CN1Cc2cc(Nc3ncc4c(=O)n(-c5c(F)cccc5Cl)c5nccn5c4n3)ccc2C(C)(C)C1 |  |  | 635 mL/min/kg | 0.0011 µM | 
13 | Cc1cn(-c2c(Cl)cccc2Cl)c(=O)c2cnc(Nc3ccc4c(c3)CN(C)CC43CC3)nc12 | 0.13 µM | 0.028 µM | 727 mL/min/kg | 0.0005 µM | 
14 | CCn1cc(-c2c(Cl)cccc2Cl)c(=O)c2cnc(Nc3ccc4c(c3)CN(C)CC43CC3)nc21 | 0.21 µM | 0.019 µM |  |  | 
15 | CN1CCN(c2ccc(Nc3ncc4c(=O)c(-c5c(Cl)cccc5Cl)cn(-c5ccccc5)c4n3)cc2)CC1 | 0.5 µM | 0.246 µM |  | 0.0002 µM | 
